# Laboratory results published in publication PMC7740640 (Xenobiotica; the fate of foreign compounds in biological …, 2020).
# Several values for one entry are separate records, joined by “and”; a condition that tells them apart may be missing. Equal entries are not always repeated.
# Key:
# Format in all cases: in vitro ADME
# CYP2C19 [1] = molecular target: T1, CYP2C19 (Homo sapiens, UniProt P33261); experiment: C152 metabolism; conditions: for Specific rate: CYP2C19
# Procedure, shortened: (§1)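 Human P450s in Supersomes that co-express human CPR and cytochrome b5. Reaction in 0.1 M Na-HEPES pH 7.4 with 60 mM KCl, stirred at 30 °C. C152 0.1–30 μM added from acetone stock; 200 μM NADPH starts it. Fluorescence rise read at 500 nm (isosbestic, mono-demethylation step). Rate is the linear slope over 3–5 min, scaled by the C151–C152 fluorescence difference. Michaelis–Menten or Hill fit, Vmax per P450, 2–6 runs; rate at 30 μM computed from fit.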
# CYP2C8 = molecular target: T2, CYP2C8 (Homo sapiens, UniProt P10632); experiment: Projected involvement in C152 metabolism in HLM
# T2 sequence (P10632 1-490): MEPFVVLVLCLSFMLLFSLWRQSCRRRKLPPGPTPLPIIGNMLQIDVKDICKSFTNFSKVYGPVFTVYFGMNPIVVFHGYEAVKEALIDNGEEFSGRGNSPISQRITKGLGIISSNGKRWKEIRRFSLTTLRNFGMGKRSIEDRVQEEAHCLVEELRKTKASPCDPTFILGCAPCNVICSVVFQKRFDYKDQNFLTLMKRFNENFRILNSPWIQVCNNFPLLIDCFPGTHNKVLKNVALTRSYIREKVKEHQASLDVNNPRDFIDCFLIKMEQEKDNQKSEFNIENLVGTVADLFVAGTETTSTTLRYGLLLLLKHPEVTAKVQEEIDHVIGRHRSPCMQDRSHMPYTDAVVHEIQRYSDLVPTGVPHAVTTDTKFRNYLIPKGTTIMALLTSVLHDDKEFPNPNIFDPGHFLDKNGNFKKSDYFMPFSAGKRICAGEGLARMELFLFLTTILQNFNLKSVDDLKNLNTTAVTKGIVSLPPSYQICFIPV
# CYP3A4 [2] = molecular target: T3, CYP3A4 (Homo sapiens, UniProt P08684); experiment: Formation of C151 from C152; conditions: SS(3A4)
# T3 sequence (P08684 2-503 limits assumed): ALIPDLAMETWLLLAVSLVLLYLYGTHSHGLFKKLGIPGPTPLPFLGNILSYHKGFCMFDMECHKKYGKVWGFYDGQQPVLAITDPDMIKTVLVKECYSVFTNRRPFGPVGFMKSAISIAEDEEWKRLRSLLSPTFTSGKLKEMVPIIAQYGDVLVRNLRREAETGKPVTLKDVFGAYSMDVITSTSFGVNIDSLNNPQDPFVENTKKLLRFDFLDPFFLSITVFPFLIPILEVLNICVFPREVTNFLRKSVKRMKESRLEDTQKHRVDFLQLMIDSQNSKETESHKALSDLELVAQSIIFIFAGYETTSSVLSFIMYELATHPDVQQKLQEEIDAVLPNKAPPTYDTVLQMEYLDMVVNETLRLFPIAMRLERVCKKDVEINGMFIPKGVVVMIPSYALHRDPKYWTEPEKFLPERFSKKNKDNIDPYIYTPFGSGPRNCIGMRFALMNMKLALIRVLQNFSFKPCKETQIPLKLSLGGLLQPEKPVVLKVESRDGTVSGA
# Procedure, shortened: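 Probes hold 5–20 pmol P450 in 0.1 M Na-HEPES pH 7.4 with 60 mM KCl. C152 added from 0.5 or 4 mM acetone stock; reaction started with 500 μM NADPH (final), run 5 min at 30 °C with shaking. Quenched with isopropanol containing phenacetin internal standard, then centrifuged. C151 quantified by reverse-phase LC with ESI-positive MRM MS/MS (m/z 230.16→157.2). Michaelis–Menten or Hill fit; normalized per P450 (Supersomes) or CPR (HLM).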
# CYP2B6 = molecular target: T4, CYP2B6 (Homo sapiens, UniProt P20813); experiment: Projected involvement in C152 metabolism in HLM
# T4 sequence (P20813 1-491): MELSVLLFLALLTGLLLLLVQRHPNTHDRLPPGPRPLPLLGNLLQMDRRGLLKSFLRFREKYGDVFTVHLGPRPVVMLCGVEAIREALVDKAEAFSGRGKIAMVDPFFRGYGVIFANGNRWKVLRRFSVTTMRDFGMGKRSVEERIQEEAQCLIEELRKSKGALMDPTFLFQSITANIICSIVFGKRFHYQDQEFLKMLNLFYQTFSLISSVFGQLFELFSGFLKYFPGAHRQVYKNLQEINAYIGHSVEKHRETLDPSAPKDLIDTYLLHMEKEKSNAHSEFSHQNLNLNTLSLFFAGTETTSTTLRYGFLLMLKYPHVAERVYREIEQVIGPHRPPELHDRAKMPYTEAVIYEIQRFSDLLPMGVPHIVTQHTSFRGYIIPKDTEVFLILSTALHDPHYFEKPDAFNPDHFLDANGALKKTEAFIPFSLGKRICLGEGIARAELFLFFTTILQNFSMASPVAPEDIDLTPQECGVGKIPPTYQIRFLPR
# Procedure, shortened: (§2)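 Calculated values, no new incubations. Each of seven C152-metabolizing P450s has a fractional content in the pooled HLM P450 pool (LC-MS/MS MRM). That fraction is multiplied by its Supersome Vmax (saturation) or by its rate at 30 μM C152 from Hill or Michaelis–Menten parameters. Expected participation (% TNR) is each normalized rate divided by the sum of all seven.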
# CYP2C19 [3] = molecular target: T1, CYP2C19; experiment: Projected involvement in C152 metabolism in HLM
# Procedure, shortened: as §2
# CYP1A2 = molecular target: T5, CYP1A2 (Homo sapiens, UniProt P05177); experiment: Projected involvement in C152 metabolism in HLM
# T5 sequence (P05177 2-516 limits assumed): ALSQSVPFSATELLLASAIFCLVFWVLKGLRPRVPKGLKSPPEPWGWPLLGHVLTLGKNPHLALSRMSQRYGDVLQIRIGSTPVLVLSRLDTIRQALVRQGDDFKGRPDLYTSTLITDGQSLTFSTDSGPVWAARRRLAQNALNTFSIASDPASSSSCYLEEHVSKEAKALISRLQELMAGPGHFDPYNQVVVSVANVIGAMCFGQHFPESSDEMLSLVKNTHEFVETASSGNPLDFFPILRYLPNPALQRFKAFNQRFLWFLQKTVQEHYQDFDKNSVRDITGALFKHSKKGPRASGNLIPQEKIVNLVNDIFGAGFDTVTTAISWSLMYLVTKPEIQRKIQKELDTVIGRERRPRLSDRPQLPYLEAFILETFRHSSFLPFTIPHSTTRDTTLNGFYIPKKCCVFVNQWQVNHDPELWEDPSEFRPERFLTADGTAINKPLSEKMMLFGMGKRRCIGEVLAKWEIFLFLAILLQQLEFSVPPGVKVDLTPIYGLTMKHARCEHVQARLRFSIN
# Procedure, shortened: as §2
# CYP3A5 = CYP3A5 (Homo sapiens, UniProt P20815); experiment: Projected involvement in C152 metabolism in HLM
# Chain of CYP3A5 (P20815 whole entry): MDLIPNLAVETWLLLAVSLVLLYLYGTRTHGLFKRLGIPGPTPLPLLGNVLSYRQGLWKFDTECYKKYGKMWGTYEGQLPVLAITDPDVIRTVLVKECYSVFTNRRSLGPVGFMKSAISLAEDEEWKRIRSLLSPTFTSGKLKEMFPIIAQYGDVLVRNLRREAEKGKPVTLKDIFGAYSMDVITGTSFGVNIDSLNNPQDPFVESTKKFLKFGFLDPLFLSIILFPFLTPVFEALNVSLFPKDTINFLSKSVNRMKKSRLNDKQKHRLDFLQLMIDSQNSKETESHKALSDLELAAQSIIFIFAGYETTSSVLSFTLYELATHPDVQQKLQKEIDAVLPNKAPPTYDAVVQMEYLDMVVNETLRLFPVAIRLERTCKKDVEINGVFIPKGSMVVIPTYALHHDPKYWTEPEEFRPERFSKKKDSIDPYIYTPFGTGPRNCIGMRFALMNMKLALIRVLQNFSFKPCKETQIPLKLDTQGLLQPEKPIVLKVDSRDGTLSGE
# Procedure, shortened: as §2
# CYP3A4 [4] = molecular target: T3, CYP3A4; experiment: C152 metabolism; conditions: for Specific rate: CYP3A4
# Procedure, shortened: as §1
# [5] = at 30 μM C152, calculated from fit parameters
# [6] = at saturation (Vmax in Supersomes)
# [7] = at saturation of all P450 species
# [8] = at saturation of all P450 species, % TNR
# T1 sequence (P33261 whole entry): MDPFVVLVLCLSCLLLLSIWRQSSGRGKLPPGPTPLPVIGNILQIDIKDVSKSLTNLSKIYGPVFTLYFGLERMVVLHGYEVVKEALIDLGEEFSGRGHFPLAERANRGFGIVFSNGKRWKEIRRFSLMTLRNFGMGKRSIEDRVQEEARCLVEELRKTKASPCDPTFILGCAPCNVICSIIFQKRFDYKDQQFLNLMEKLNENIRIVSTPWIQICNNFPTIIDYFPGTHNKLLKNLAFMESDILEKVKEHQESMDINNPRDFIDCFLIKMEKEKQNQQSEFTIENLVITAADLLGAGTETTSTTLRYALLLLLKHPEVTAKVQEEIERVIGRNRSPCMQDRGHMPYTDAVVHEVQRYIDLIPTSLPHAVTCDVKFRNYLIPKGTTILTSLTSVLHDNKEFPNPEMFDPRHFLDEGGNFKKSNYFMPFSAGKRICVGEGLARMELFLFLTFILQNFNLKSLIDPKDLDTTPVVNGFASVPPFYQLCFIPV
smiles,measurement,setting,value
"CN(C)c1ccc2c(C(F)(F)F)cc(=O)oc2c1 [C152, 7-Dimethylamino-4-trifluromethylcoumarin]",Specific rate,CYP2C19 [1]; [5],6.5 min⁻¹
same,Specific rate,CYP2C19 [1]; [6],7.8 min⁻¹
same,"Vmax (C152 metabolism, fluorimetric assay)","CYP2C19 [1]; SS(2C19), mol C152 per mol P450 per min",7.8 ± 3.4 min⁻¹
same,"Fraction of C151 formed, Fluorimetry","CYP2C19 [1]; SS(2C19), scanning fluorimetry with PCA",3.2±2.4%
same,Km,"CYP2C19 [1]; read-out: KM or S50 (C152 metabolism, fluorimetric assay), SS(2C19), Michaelis-Menten fit, 30 °C, pH 7.4",5.7 ± 1.1 µM
same,Normalized rate,CYP2C8; at 30 μM C152,0.020 min⁻¹
same,Expected participation,"CYP2C8; at 30 μM C152, % TNR",0.16%
same,Normalized rate,CYP2C8; [7],0.022 min⁻¹
same,Expected participation,CYP2C8; [8],0.17%
same,"N, Hill coefficient (Formation of C151, LC-MS)",CYP3A4 [2],1.4±0.4
same,"Fraction of C151 formed, LC-MS",CYP3A4 [2]; C151 formed over total C152 metabolized,5.4±2.4%
same,"Vmax (Formation of C151, LC-MS)",CYP3A4 [2]; mol C151 formed per mol P450 per min,0.94 ± 0.41 min⁻¹
same,Km,"CYP3A4 [2]; read-out: KM or S50 (Formation of C151, LC-MS), Hill fit (S50)",6.4 ± 1.1 µM
same,Normalized rate,CYP2B6; at 30 μM C152,0.863 min⁻¹
same,Expected participation,"CYP2B6; at 30 μM C152, % TNR",7.10%
same,Normalized rate,CYP2B6; [7],0.914 min⁻¹
same,Normalized rate,CYP2C19 [3]; at 30 μM C152,0.026 min⁻¹
same,Expected participation,"CYP2C19 [3]; at 30 μM C152, % TNR",0.2% and 0.22%
same,Normalized rate,CYP2C19 [3]; [7],0.031 min⁻¹
same,Expected participation,CYP2C19 [3]; [8],0.24%
same,Normalized rate,CYP1A2; at 30 μM C152,0.375 min⁻¹
same,Expected participation,"CYP1A2; at 30 μM C152, % TNR",3.08%
same,Normalized rate,CYP1A2; [7],0.412 min⁻¹
same,Expected participation,CYP1A2; [8],3.10%
same,Normalized rate,CYP3A5; at 30 μM C152,0.074 min⁻¹
same,Expected participation,"CYP3A5; at 30 μM C152, % TNR",0.61%
same,Normalized rate,CYP3A5; [7],0.120 min⁻¹
same,Expected participation,CYP3A5; [8],0.91%
same,Specific rate,CYP3A4 [4]; [5],16.5 min⁻¹
same,Specific rate,CYP3A4 [4]; [6],17.3 min⁻¹
same,"N, Hill coefficient (C152 metabolism, fluorimetric assay)",CYP3A4 [4]; SS(3A4),1.6±0.2
same,"Vmax (C152 metabolism, fluorimetric assay)","CYP3A4 [4]; SS(3A4), mol C152 per mol P450 per min",17 ± 3 min⁻¹
same,"Fraction of C151 formed, Fluorimetry","CYP3A4 [4]; SS(3A4), scanning fluorimetry with PCA",2.5±0.3%
same,Km,"CYP3A4 [4]; read-out: KM or S50 (C152 metabolism, fluorimetric assay), SS(3A4), Hill fit (S50), 30 °C, pH 7.4",4.5 ± 1.2 µM
